How the values were obtained:
[1] = target: T1, 17-beta-hydroxysteroid dehydrogenase type 3 (Homo sapiens, UniProt P37058); assay: Inhibition of type-3 17 beta-hydroxysteroid dehydrogenase expressed in HEK293 cells at 37 degree C pH7.4; type: cell-based
T1 sequence (P37058 whole entry): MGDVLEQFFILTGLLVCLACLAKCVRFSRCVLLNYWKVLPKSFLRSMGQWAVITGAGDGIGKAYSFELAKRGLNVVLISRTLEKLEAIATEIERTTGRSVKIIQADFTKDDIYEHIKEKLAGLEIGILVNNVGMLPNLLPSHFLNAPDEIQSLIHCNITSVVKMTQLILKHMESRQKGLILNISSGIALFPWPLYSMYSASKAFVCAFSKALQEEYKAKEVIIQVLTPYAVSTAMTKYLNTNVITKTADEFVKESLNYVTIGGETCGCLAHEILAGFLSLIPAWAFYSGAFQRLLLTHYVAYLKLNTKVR
In short: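 HEK-293 cells were transfected with human type 3 17β-HSD, and their 100000g microsomes served as enzyme. Incubation was at 37 °C in 50 mM Na phosphate pH 7.4 with 20% glycerol, 1 mM EDTA, 2 mM NADPH and 0.1 μM [14C]-Δ4-dione. Several inhibitor concentrations were tested. Percent transformation to testosterone was plotted against inhibitor concentration, and IC50 was computed from the curve.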

[2] = target: T2, 17-beta-hydroxysteroid dehydrogenase type 3 (Homo sapiens) (UniProt P37058); assay: Inhibition of type-3 17 beta-hydroxysteroid dehydrogenase expressed in HEK293 cells at 3 uM 37 degree C pH 7.4; type: cell-based
T2 sequence (whole entry): T1 sequence (P37058 whole entry)
In short: (§1)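 Human type 3 17β-HSD was transfected into HEK-293 cells by calcium phosphate. The cells were sonicated in 50 mM Na phosphate pH 7.4 with 20% glycerol and 1 mM EDTA. The 100000g microsomal pellet served as enzyme. The reaction ran at 37 °C in the same buffer with 2 mM NADPH and 0.1 μM [14C]-Δ4-dione, reading conversion to testosterone. Percent inhibition was taken at 0.3 or 3 μM inhibitor.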

[3] = target: T2, 17-beta-hydroxysteroid dehydrogenase type 3 (Homo sapiens); assay: Inhibition of type-3 17 beta-hydroxysteroid dehydrogenase expressed in HEK293 cells at 0.3 uM 37 degree C pH 7.4; type: cell-based; in short: as §1
[4] = target: T2, 17-beta-hydroxysteroid dehydrogenase type 3 (Homo sapiens); assay: Inhibition of type-3 17 beta-hydroxysteroid dehydrogenase expressed in HEK293 cells at 3 uM 37 degree C in pH 7.4; type: cell-based; in short: as §1
[5] = target: T2, 17-beta-hydroxysteroid dehydrogenase type 3 (Homo sapiens); details: HEK293, 0.3 uM

| SMILES | IC50 [1] [nM] | inhibition [2] [%] | inhibition [3] [%] | inhibition [4] [%] | inhibition [5] [%] |
| --- | --- | --- | --- | --- | --- |
| CCO[C@]1(Cc2ccccc2)CC[C@@]2(C)C(CC[C@@H]3[C@@H]2CC[C@]2(C)C(=O)CC[C@@H]32)C1 (stereo not given in full) | 352 | 92 | 80 |  |  |
| C[C@]12CC[C@@H](OCCCBr)CC1CC[C@@H]1[C@@H]2CC[C@]2(C)C(=O)CC[C@@H]12 (stereo not given in full) |  | 93 | 56 |  |  |
| CCCC[C@@]1(O)CC[C@@]2(C)C(CC[C@@H]3[C@@H]2CC[C@]2(C)C(=O)CC[C@@H]32)C1 (stereo not given in full) | 116 | 92 | 88 |  |  |
| C[C@]12CC[C@](O)(CCCc3ccccc3)CC1CC[C@@H]1[C@@H]2CC[C@]2(C)C(=O)CC[C@@H]12 (stereo not given in full) |  |  | 93 | 97 |  |
| C[C@]12CCC3(CCCO3)CC1CC[C@@H]1[C@@H]2CC[C@]2(C)C(=O)CC[C@@H]12 (stereo not given in full) |  | 94 | 3 |  |  |
| C[C@]12CC[C@](O)(CCCO)CC1CC[C@@H]1[C@@H]2CC[C@]2(C)C(=O)CC[C@@H]12 (stereo not given in full) |  | 74 | 17 |  |  |
| C=CCO[C@@H]1CC[C@@]2(C)C(CC[C@@H]3[C@@H]2CC[C@]2(C)C(=O)CC[C@@H]32)C1 (stereo not given in full) |  | 95 | 73 |  |  |
| C[C@]12CC[C@@H](OCCC(=O)O)CC1CC[C@@H]1[C@@H]2CC[C@]2(C)C(=O)CC[C@@H]12 (stereo not given in full) |  | 48 | 7 |  |  |
| CO[C@]1(CCC2CCCCC2)CC[C@@]2(C)C(CC[C@@H]3[C@@H]2CC[C@]2(C)C(=O)CC[C@@H]32)C1 (stereo not given in full) | 354 | 88 | 80 |  |  |
| C[C@]12CC[C@@H](OCCCO)CC1CC[C@@H]1[C@@H]2CC[C@]2(C)C(=O)CC[C@@H]12 (stereo not given in full) |  | 86 | 38 |  |  |
| C[C@]12CC[C@@](O)(c3ccccc3)CC1CC[C@@H]1[C@@H]2CC[C@]2(C)C(=O)CC[C@@H]12 (stereo not given in full) |  | 39 | 7 |  |  |
| CCCO[C@@H]1CC[C@@]2(C)C(CC[C@@H]3[C@@H]2CC[C@]2(C)C(=O)CC[C@@H]32)C1 (stereo not given in full) |  | 93 | 49 |  |  |
| CC(C)(C)[C@@]1(O)CC[C@@]2(C)C(CC[C@@H]3[C@@H]2CC[C@]2(C)C(=O)CC[C@@H]32)C1 (stereo not given in full) | 142 | 93 |  |  | 89 |
| CCCCCCO[C@]1(Cc2ccccc2)CC[C@@]2(C)C(CC[C@@H]3[C@@H]2CC[C@]2(C)C(=O)CC[C@@H]32)C1 (stereo not given in full) |  | 28 | 24 |  |  |
| C[C@]12CC[C@]3(CCC(=O)O3)CC1CC[C@@H]1[C@@H]2CC[C@]2(C)C(=O)CC[C@@H]12 (stereo not given in full) |  | 93 | 50 |  |  |
| C[C@]12CC[C@@](O)(CCCO)CC1CC[C@@H]1[C@@H]2CC[C@]2(C)C(=O)CC[C@@H]12 (stereo not given in full) |  | 17 | 2 |  |  |

| SMILES | IC50 [1] [nM] | inhibition [2] [%] | inhibition [3] [%] | inhibition [4] [%] | inhibition [5] [%] |
| --- | --- | --- | --- | --- | --- |
| C=C[C@@]1(O)CC[C@@]2(C)C(CC[C@@H]3[C@@H]2CC[C@]2(C)C(=O)CC[C@@H]32)C1 (stereo not given in full) |  | 94 | 77 |  |  |
| C[C@]12CC[C@@]3(CCC(=O)O3)CC1CC[C@@H]1[C@@H]2CC[C@]2(C)C(=O)CC[C@@H]12 (stereo not given in full) |  | 53 | 9 |  |  |
| C=CC[C@@]1(O)CC[C@@]2(C)C(CC[C@@H]3[C@@H]2CC[C@]2(C)C(=O)CC[C@@H]32)C1 (stereo not given in full) |  | 76 | 31 |  |  |
| CCC[C@]1(O)CC[C@@]2(C)C(CC[C@@H]3[C@@H]2CC[C@]2(C)C(=O)CC[C@@H]32)C1 (stereo not given in full) |  | 33 | 9 |  |  |
| CCCCCCO[C@@H]1CC[C@@]2(C)C(CC[C@@H]3[C@@H]2CC[C@]2(C)C(=O)CC[C@@H]32)C1 (stereo not given in full) |  | 92 | 45 |  |  |
| CO[C@]1(CCc2ccccc2)CC[C@@]2(C)C(CC[C@@H]3[C@@H]2CC[C@]2(C)C(=O)CC[C@@H]32)C1 (stereo not given in full) | 73 | 95 | 61 |  |  |
| C[C@]12CC[C@H](O)CC1CC[C@@H]1[C@@H]2CC[C@]2(C)C(=O)CC[C@@H]12 (stereo not given in full) |  | 18 | 1 |  |  |
| C=CC[C@]1(O)CC[C@@]2(C)C(CC[C@@H]3[C@@H]2CC[C@]2(C)C(=O)CC[C@@H]32)C1 (stereo not given in full) |  | 36 | 14 |  |  |
| CCCCCCCCCCCC[C@@]1(O)CC[C@@]2(C)C(CC[C@@H]3[C@@H]2CC[C@]2(C)C(=O)CC[C@@H]32)C1 (stereo not given in full) |  | 77 | 50 |  |  |
| C[C@]1(O)CC[C@@]2(C)C(CC[C@@H]3[C@@H]2CC[C@]2(C)C(=O)CC[C@@H]32)C1 (stereo not given in full) |  | 16 | 9 |  |  |
| C[C@]12CC[C@@](O)(Cc3ccccc3)CC1CC[C@@H]1[C@@H]2CC[C@]2(C)C(=O)CC[C@@H]12 (stereo not given in full) |  | 39 | 10 |  |  |
| CO[C@]1(Cc2ccccc2)CC[C@@]2(C)C(CC[C@@H]3[C@@H]2CC[C@]2(C)C(=O)CC[C@@H]32)C1 (stereo not given in full) | 154 | 93 | 91 |  |  |
| CO[C@@H]1CC[C@@]2(C)C(CC[C@@H]3[C@@H]2CC[C@]2(C)C(=O)CC[C@@H]32)C1 (stereo not given in full) |  | 94 | 83 |  |  |
| CCCO[C@]1(Cc2ccccc2)CC[C@@]2(C)C(CC[C@@H]3[C@@H]2CC[C@]2(C)C(=O)CC[C@@H]32)C1 (stereo not given in full) |  | 87 | 60 |  |  |
| CC(O)CO[C@@H]1CC[C@@]2(C)C(CC[C@@H]3[C@@H]2CC[C@]2(C)C(=O)CC[C@@H]32)C1 (stereo not given in full) |  | 89 | 40 |  |  |
| CCO[C@@H]1CC[C@@]2(C)C(CC[C@@H]3[C@@H]2CC[C@]2(C)C(=O)CC[C@@H]32)C1 (stereo not given in full) |  | 95 | 69 |  |  |

From ChEMBL document CHEMBL1141146, “Androsterone 3alpha-ether-3beta-substituted and androsterone 3beta-substituted derivatives as inhibitors of type 3 17beta-hydroxysteroid dehydrogenase: chemical synthesis and structure-activity relationship” (J Med Chem, 2005)
